Screens from PubChem BioAssay.
In the library only some 2.9% were active in any assay of this set; here they are far more common.
PRMT1 inh: inhibitors of human PRMT1 | inhibition, % at 2.79 µM | recombinant PRMT1, activity-based probe fluorescence polarization | 370,000 tested, 1.3% active;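 active = inhibition above about 21% made by adding two undisclosed values, limit read from the data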
HCV NS3 hel inh: inhibitors of Hepatitis C virus NS3 helicase. NS3 helicase DNA unwinding, Cy5 molecular beacon fluorescence. inhibition, % at 10.9 µM. 290,000 tested, 0.56% active;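 active = inhibition above the mean of all tested compounds plus 3 SD, set per campaign, cut at about 35% in these data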;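 also: 0% = DMSO wells and 100% = thioflavine S control wells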
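Material: hepatitis C virus NS3 helicase domain fragment enzyme; measured by: Cy5 fluorescence, 0 and 60 min reads; control set: DMSO and thioflavine S; incubation: 60 min unwinding reaction at 25 °C after ATP addition; read-out basis: % inhibition from 60/0 min fluorescence ratio, DMSO 0%, thioflavine S 100%; repeats: singlicate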
APOBEC3A inh: inhibitors of human APOBEC3A DNA deaminase; recombinant A3A, FAM/TAMRA ssDNA deamination fluorescence; inhibition, % at 20 µM; 330,000 tested, 0.41% active; AID 493011;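 active = at least 40% inhibition at 20 µM here, with at most 30% in a related deaminase screen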;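 also: plate controls were A3A with DMSO for no effect and wells lacking A3A enzyme for full effect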
Target sequence (P31941 whole entry, looked up): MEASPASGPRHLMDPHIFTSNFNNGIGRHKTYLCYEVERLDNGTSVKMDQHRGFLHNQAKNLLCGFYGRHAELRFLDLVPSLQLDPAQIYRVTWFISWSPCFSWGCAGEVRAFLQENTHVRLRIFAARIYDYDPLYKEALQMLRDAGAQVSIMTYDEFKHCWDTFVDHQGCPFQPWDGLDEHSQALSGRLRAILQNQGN
APOBEC3G inh: APOBEC3G (human) deaminase inhibition. recombinant A3G, ssDNA deamination FAM/TAMRA fluorescence. Q9HC16. inhibition, % at 20 µM. 330,000 tested, 0.28% active. AID 493012;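 active = inhibition of at least 40% at 20 µM, with no more than 30% in the related APOBEC3A deaminase screen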;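 also: plate controls were DMSO wells with A3G for no effect and wells lacking A3G enzyme for full effect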
Target sequence (Q9HC16 whole entry, looked up): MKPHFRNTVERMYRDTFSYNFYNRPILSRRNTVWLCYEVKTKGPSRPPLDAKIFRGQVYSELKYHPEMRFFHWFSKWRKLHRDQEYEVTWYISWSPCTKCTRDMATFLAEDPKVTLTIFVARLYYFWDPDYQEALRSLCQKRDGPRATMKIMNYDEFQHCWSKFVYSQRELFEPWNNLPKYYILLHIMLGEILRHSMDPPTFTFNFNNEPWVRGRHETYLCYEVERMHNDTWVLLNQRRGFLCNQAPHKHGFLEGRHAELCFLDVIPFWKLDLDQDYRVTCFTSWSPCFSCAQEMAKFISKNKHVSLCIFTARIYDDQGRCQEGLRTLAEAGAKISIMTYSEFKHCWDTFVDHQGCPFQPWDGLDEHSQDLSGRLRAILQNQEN
core dimer inh: blocks dimerization of HCV core protein; 300,000 tested, 0.33% active; TR-FRET GST/Flag-core106 dimerization, 1536-well; inhibition, % at 5 µM; AID 1899;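 active = inhibition above the mean of all tested compounds plus 3 SD, set per screening campaign, cut at about 45% in these data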
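Assay system: tagged HCV core106 pair (GST and Flag); medium: KF-containing HEPES buffer, pH 7.45, DTT, CHAPS, BSA; also added: Eu donor and XL665 acceptor anti-tag antibodies; dosing: 5 µM single dose; timing: compound-protein-antibody incubation 4 h at 22.5 °C; signal: TR-FRET 671 and 617 nm emission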
ABHD5-PLIN5 inh: blocks binding of human ABHD5 to perilipin-5; Split G. princeps luciferase complementation, luminescence, 4 h; Q00G26+Q8WTS1; 360,000 tested, 0.78% active; inhibition, % at 4 µM;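 active = inhibition above the mean inhibition across every tested compound plus 3 SD, cut at about 22% in these data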;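 also: 0% = DMSO only wells and the 100% control is not disclosed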
ABHD5-PLIN5 conf: confirmation of human ABHD5-PLIN5 interaction inhibitors; shares compounds with ABHD5-PLIN5 inh; biochemical ABHD5-PLIN5 interaction, luminescence; inhibition, % at 4 µM; 2,200 tested, 67% active; in the data active = inhibition above about 23%;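 also: 0% = DMSO vehicle wells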
HNF4 counter: active in HNF4 split-luciferase counter-screen for ABHD5-PLIN5 inhibitors | shares compounds with ABHD5-PLIN5 inh | 2,200 tested, 77% active | HNF4 dimerization, luminescence, biochemical | inhibition, % at 4 µM;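 active = mean inhibition across replicate wells exceeding the computed hit threshold, cut at about 13% in these data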;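 also: light from luciferase halves that rejoin when HNF4 fusion proteins dimerize; 0% = DMSO only wells and the 100% control is not given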
* = called active by the depositor; · = not tested or not shown.

SMILES	PRMT1 inh	HCV NS3 hel inh	APOBEC3A inh	APOBEC3G inh	core dimer inh	ABHD5-PLIN5 inh	ABHD5-PLIN5 conf	HNF4 counter
O=C(Nc1ccc2nc3n(c(=O)c2c1)CCCCC3)c1c(F)ccc([N+](=O)[O-])c1F	1	3	-3	-6	13	36*	61*	56*
CCOc1ccc(CNS(=O)(=O)c2cc(-c3cc(C)no3)ccc2OC)cc1OC	-2	14	0	10	2	-1	·	·
CCOC(=O)C1=C(CSc2nc(C)cc(C)c2C#N)OC(N)=C(C#N)C1c1cccs1 (centres undefined)	·	15	-2	-6	0	·	·	·
Cc1cc(=O)oc2cc(OC(C)C(=O)NC3(C#N)CCCCC3)ccc12 (centres undefined)	-2	·	2	-3	·	4	·	·
CC1=NN(C(=S)Nc2ccccc2)C(c2ccccc2)C1 (centres undefined)	2	-4	3	-7	2	-7	·	·
O=C(O)c1cccc(Nc2ccc3nonc3c2[N+](=O)[O-])c1	13	6	0	-6	7	-5	·	·
CSc1nc(COC(=O)NC(C)C)c(COC(=O)NC(C)C)n1Cc1ccccc1	-5	·	·	·	·	-8	·	·
CC1(C)COC(/C=C/c2cccc([N+](=O)[O-])c2)=N1	1	1	0	-6	2	29*	46*	49*
O=c1[nH][nH]c2c1[C@H](c1ccccc1)O[C@H](C1CCCCC1)C2	2	·	·	·	·	31*	34*	44*
O=C(/C=C/c1cccnc1)c1cccc(O)c1	8	1	-6	-6	5	63*	81*	90*
COc1cccc(CNc2nc3cc(-c4ccc(C(=O)N5CCN(C)CC5)cc4)sc3c(=O)n2C)c1	-2	·	·	·	·	24*	6	11
O=C(NNC(=O)C1CC1)c1ccccc1[N+](=O)[O-]	2	-3	-4	-6	·	32*	8	7
COC(C(=O)Nc1ccnn1C1CCN(C(=O)c2cccc(F)c2)CC1)c1ccccc1 (centres undefined)	-3	5	-4	-5	6	2	·	·
CC(=O)C1=C(C)NC(SCc2ccc(C#N)cc2)=C(C#N)C1c1ccco1 (centres undefined)	5	25	·	·	-3	9	·	·
COc1cccc(-c2nnc(SCC(=O)NCc3ccc4c(c3)OCO4)n2Cc2ccco2)c1	-1	4	-3	-4	26	28*	6	10
CCOC(=O)C1CCC(=O)N1Cc1c[nH]c2ccccc12 (centres undefined)	-4	·	·	·	·	-2	·	·
CCc1ccc(NC(=O)CSc2nc3ccccc3nc2N2CCCC2)cc1	-4	-18	-4	-9	1	-3	·	·
CCCCCC(=O)N1C[C@H](n2cc(COC(=O)c3ccccc3)nn2)[C@@H](O)C[C@@H]1c1ccc(OC)cc1	2	·	·	·	·	-9	·	·
O=S(=O)(c1ccccc1F)N1CCN(CCc2ccccc2)CC1	-1	1	3	4	7	-10	·	·
COc1ccc(NS(=O)(=O)c2ccc(C)c(C(=O)NCCCN3CCCC3=O)c2)cc1	0	·	-2	-6	·	23*	4	3
O=C1C(=Cc2cccc(F)c2)Cc2ccccc21	-2	·	·	·	·	24*	28*	23*
CCCc1nc2ccc(C(=O)OC)cn2c1Cc1ccccc1OC	1	·	·	·	·	·	·	·
COc1cccc(OCC(=O)Nc2ccccc2C(=O)Nc2ccc(C(=O)O)cc2)c1	2	16	-5	-4	-26	-4	·	·
CC1=NOC(=O)/C1=C\c1ccc(-c2cccc(Cl)c2)o1	·	30	5	9	17	51*	99*	106*
CCc1nc2sc3ccccc3c(=O)c2c(=O)n1Cc1ccco1	21*	22	24	27	1	24*	36*	50*
SMILES	PRMT1 inh	HCV NS3 hel inh	APOBEC3A inh	APOBEC3G inh	core dimer inh	ABHD5-PLIN5 inh	ABHD5-PLIN5 conf	HNF4 counter
CC(C)(C)OC(=O)N1CCc2onc(-c3ccc(Cl)cc3)c2C1=O	-4	·	·	·	·	0	·	·
COc1ccc(Br)cc1/C=C/C(=O)c1ccc(NC(C)=O)cc1	-5	-5	·	·	-5	27*	85*	81*
CC1(C)CC(=O)C(C(C2=C(O)CC(C)(C)CC2=O)c2ccc(Br)s2)C(=O)C1 (centres undefined)	21	-5	0	3	0	67*	91*	97*
Cc1ccc(S(=O)(=O)Nc2nc3ccccc3nc2NCc2ccco2)cc1C	4	17	-2	3	17	28*	15	27*
O=c1[nH]c(/C=C\c2cccc(F)c2)nc(O)c1[N+](=O)[O-]	-1	32	-4	-5	17	36*	69*	54*
O=C1C2C3C=CC(CC3)C2C(=O)N1c1ccccc1 (centres undefined)	-2	1	-7	-7	·	3	·	·
CC(C)(C)c1ccc(/C=N/N2C(=O)CSC2=S)cc1	3	15	-1	-4	14	-11	·	·
CCC(CC)C(=O)Nc1cccc(C(=O)NCc2ccco2)c1	5	11	15	4	7	25*	25*	31*
CCNC(=O)COc1ccc(/C=C2\COc3ccccc3C2=O)cc1OC	2	0	-3	-1	-6	56*	81*	81*
CC1=NOC(=O)/C1=C\c1ccc(-c2ccccc2Br)o1	6	23	·	·	·	43*	93*	95*
